{"source": "ChEMBL document CHEMBL4014309", "about": "“Development of an Acrylate Derivative Targeting the NLRP3 Inflammasome for the Treatment of Inflammatory Bowel Disease” (J Med Chem, 2017)", "key": {"[1]": {"molecular_target": "NACHT, LRR and PYD domains-containing protein 3 (Mus musculus) (UniProt Q8R4B8)", "sequence (Q8R4B8 whole entry, the tested form may be a part)": "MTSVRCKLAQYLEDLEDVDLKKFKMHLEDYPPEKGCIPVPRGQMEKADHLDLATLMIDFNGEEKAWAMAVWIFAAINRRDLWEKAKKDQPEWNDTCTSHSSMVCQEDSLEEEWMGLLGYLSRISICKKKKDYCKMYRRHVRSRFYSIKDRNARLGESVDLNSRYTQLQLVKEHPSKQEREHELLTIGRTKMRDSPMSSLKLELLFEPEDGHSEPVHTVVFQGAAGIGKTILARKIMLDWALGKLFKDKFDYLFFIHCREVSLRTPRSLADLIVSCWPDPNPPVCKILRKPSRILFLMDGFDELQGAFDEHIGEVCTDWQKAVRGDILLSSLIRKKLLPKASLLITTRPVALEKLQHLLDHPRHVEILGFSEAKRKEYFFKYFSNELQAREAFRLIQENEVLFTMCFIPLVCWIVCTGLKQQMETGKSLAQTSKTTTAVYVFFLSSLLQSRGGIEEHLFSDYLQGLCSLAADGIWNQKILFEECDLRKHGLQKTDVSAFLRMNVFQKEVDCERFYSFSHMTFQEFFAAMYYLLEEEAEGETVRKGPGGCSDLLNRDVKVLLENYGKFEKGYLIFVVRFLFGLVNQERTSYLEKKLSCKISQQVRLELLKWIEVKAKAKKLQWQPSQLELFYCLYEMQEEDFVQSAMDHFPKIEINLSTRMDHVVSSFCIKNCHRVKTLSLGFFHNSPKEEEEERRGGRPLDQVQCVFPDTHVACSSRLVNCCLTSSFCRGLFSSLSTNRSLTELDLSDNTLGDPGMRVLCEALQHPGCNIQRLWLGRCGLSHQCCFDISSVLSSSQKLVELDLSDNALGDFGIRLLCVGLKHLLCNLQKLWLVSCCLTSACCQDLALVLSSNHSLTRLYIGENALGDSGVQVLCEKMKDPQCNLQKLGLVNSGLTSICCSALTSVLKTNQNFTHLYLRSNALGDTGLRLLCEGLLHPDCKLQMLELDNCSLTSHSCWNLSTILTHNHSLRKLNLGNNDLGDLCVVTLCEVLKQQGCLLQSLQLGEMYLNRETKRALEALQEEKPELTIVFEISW", "assay": "Inhibition of NLRP3 inflammasome in LPS-primed C57BL/6 mouse bone marrow derived macrophages assessed as reduction in nigericin-induced caspase-1 activation at 10 to 100 uM preincubated for 1 hr followed by stimulation with nigericin measured after 30 mins by Western blot analysis"}, "[2]": {"assay": "Glutathione reactivity assessed as adduct formation of the compound at pH 7.4 and 9"}, "Rattus norvegicus [3]": {"system": "Rattus norvegicus", "assay": "Antiinflammatory activity in DNBS-induced Sprague-Dawley rat colitis model assessed as DNBS-induced macroscopic damage score at 25 mg/kg/day, ig administered as suspension in olive oil for 6 days simulatneously with 6 days of DNBS-challenge (reference value: 8.6 +/- 0.6)", "type": "functional"}, "Caspase-1 (Homo sapiens)": {"molecular_target": "T1, Caspase-1 (Homo sapiens) (UniProt P29466)", "T1 sequence (whole entry)": "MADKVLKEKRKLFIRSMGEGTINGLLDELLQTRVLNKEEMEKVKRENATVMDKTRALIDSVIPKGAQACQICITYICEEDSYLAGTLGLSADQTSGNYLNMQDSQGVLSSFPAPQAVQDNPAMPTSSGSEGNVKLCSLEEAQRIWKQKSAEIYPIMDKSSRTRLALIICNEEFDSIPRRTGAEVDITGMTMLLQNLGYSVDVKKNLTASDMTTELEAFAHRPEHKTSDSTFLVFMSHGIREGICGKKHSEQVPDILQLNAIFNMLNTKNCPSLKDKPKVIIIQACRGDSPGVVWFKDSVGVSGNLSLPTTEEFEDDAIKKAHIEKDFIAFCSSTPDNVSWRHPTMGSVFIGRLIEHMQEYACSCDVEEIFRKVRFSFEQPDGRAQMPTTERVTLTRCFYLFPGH", "assay": "Inhibition of recombinant human caspase-1 at 10 to 100 uM using z-YVAD-AFC as substrate measured every 10 mins for 3 hrs by fluorescence analysis"}, "[4]": {"molecular_target": "NACHT, LRR and PYD domains-containing protein 3 (Mus musculus) (UniProt Q8R4B8)", "assay": "Inhibition of NLRP3 inflammasome in LPS-primed C57BL/6 mouse bone marrow derived macrophages assessed as reduction in nigericin-induced pyroptosis at 10 to 100 uM preincubated for 1 hr followed by stimulation with ATP measured after 30 mins by LDH release assay", "how_it_was_run": "(§1)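 Bone marrow macrophages from C57BL/6 mice, differentiated with 20% L-cell medium, primed with LPS (1 µg/mL, 3 h). Test agent or vehicle was added for 1 h, then ATP (5 mM, 30 min) or nigericin (10 µM, 30 min). IL-1β in the medium was measured by ELISA. LDH in the medium was measured colorimetrically as % of total cellular LDH.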"}, "Rattus norvegicus [5]": {"system": "Rattus norvegicus", "assay": "Anti-inflammatory activity in DNBS-induced Sprague-Dawley rat colitis model assessed as DNBS-induced TNFalpha levels in colon at 25 mg/kg/day, ig for 6 days simulatneously with 6 days of DNBS-challenge by ELISA (reference value: 5.9 +/- 0.6 pg/mg)", "type": "functional"}, "Rattus norvegicus [6]": {"system": "Rattus norvegicus", "assay": "Antiinflammatory activity in DNBS-induced Sprague-Dawley rat colitis model assessed as DNBS-induced macroscopic damage score at 12.5 mg/kg/day, ig administered as suspension in olive oil for 6 days simulatneously with 6 days of DNBS-challenge (reference value: 8.6 +/- 0.6)", "type": "functional"}, "[7]": {"assay": "Cysteamine reactivity in PBS assessed as free compound level at pH 7.4 measured after 60 mins by DTNB reagent based RP-UHPLC analysis", "how_it_was_run": "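The compound was reacted with excess cysteamine in pH 7.4 phosphate buffer with CH3CN cosolvent at 37 °C. Remaining compound was followed by UHPLC over 4 h, sampled at 30 min, 60 min and 4 h, and expressed as percent of starting concentration.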"}, "Rattus norvegicus [8]": {"system": "Rattus norvegicus", "assay": "Antiinflammatory activity in DNBS-induced Sprague-Dawley rat colitis model assessed as DNBS-induced decrease in colonic length at 12.5 mg/kg/day, ig administered as suspension in olive oil for 6 days simulatneously with 6 days of DNBS-challenge (reference value: -34.4%)", "type": "functional", "design": "scale not given: the % may be the effect or the level left"}, "[9]": {"molecular_target": "NACHT, LRR and PYD domains-containing protein 3 (Mus musculus) (UniProt Q8R4B8)", "assay": "Inhibition of NLRP3 inflammasome in LPS-primed C57BL/6 mouse bone marrow derived macrophages assessed as reduction in ATP-induced pyroptosis at 10 to 100 uM preincubated for 1 hr followed by stimulation with ATP measured after 30 mins by LDH release assay", "how_it_was_run": "as §1"}, "Duodenum": {"system": "Duodenum", "assay": "Drug metabolism in Sprague-Dawley rat duodenum assessed as 2-(2-chlorobenzyl)acrylic acid level at 12.5 mg as suspension in olive oil measured after 2 hrs by UHPLC-MS analysis", "type": "ADME, tissue-based", "details": "in vivo"}, "[10]": {"assay": "Drug metabolism in Sprague-Dawley rat ileum tract assessed as 2-(2-chlorobenzyl)acrylic acid level at 12.5 mg as suspension in olive oil measured after 2 hrs by UHPLC-M", "type": "ADME", "details": "in vivo"}, "[11]": {"molecular_target": "NACHT, LRR and PYD domains-containing protein 3 (Homo sapiens) (UniProt Q96P20)", "sequence (Q96P20 whole entry, the tested form may be a part)": "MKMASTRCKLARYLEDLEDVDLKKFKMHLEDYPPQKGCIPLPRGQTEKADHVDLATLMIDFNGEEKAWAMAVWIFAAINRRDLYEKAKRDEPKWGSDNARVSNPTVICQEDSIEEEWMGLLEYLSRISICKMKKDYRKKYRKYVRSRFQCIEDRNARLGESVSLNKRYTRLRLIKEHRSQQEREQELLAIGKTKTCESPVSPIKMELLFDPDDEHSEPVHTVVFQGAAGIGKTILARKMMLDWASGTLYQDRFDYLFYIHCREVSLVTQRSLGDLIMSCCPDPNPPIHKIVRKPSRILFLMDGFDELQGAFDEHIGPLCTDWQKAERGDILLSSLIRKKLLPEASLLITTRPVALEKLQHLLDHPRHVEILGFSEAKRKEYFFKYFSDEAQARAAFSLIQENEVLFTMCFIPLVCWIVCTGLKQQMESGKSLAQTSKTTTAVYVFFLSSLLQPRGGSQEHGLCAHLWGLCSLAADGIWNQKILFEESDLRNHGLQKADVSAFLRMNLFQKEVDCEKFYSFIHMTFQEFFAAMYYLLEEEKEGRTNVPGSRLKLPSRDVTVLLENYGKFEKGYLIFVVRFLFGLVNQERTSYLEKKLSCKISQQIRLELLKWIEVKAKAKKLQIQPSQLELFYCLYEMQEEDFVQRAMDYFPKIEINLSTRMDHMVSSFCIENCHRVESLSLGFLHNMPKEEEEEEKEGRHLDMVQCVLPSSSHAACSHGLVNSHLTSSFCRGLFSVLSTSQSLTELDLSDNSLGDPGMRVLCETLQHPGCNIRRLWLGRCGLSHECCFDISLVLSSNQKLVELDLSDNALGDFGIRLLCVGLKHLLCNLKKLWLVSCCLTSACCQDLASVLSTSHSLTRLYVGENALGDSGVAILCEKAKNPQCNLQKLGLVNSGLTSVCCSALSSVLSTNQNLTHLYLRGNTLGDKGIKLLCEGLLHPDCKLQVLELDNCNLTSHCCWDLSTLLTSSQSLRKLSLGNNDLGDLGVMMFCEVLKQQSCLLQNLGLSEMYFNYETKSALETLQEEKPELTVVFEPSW", "assay": "Irreversible inhibition of His-FLAG- tagged NLRP3-ATPase (unknown origin) at 100 uM preincubated for 55 mins followed by compound wash-out and ATP addition measured after 40 mins by ADP-Glo assay", "how_it_was_run": "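His-FLAG NLRP3 (105 ng/well) captured on anti-FLAG-coated, BSA-blocked wells for 3 h at 4 °C. Compound (100 µM final, 2% DMSO) preincubated 55 min at 37 °C. Wells were washed three times (or not washed), then ATP (250 µM) was added for 40 min at 37 °C. ADP was read by ADP-Glo. Equal protein loading was checked by anti-His ELISA.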"}, "[12]": {"molecular_target": "NACHT, LRR and PYD domains-containing protein 3 (Homo sapiens) (UniProt Q96P20)", "assay": "Inhibition of recombinant human NLRP3 ATPase assessed as hydrolysis of ATP at 100 uM preincubated for 15 mins followed by addition of ATP measured after 40 mins by ADP-Glo assay", "how_it_was_run": "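Human recombinant NLRP3 (0.105 µg) in 20 mM Tris-HCl pH 7.8, 133 mM NaCl, 20 mM MgCl2, 3 mM KCl, 0.56 mM EDTA, 0.5% DMSO. Compound (100 or 50 µM) was preincubated 15 min at 37 °C, then ATP (250 µM) was added for 40 min at 37 °C. ADP was read by ADP-Glo luminescence. Result is % inhibition vs vehicle; mean ± SEM, ≥3 experiments.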"}, "[13]": {"assay": "Stability of the compound in simulated intestinal fluid at 1.56 mg as suspension in olive oil and pH 7 after 2 hrs by UHPLC-MS analysis", "how_it_was_run": "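1.56 mg suspended in 100 µL olive oil, mixed with 100 µL SGF (pH 2, pepsin 3.2 mg/mL) for 2 h at 37 °C with shaking. Then 200 µL SIF (pH 7, pancreatin 2 mg/mL) was added for a further 2 h. Dedicated samples at 0, 30, 60 and 120 min were extracted with acetonitrile and analysed by UHPLC-MS. ≥3 repeats.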"}, "[14]": {"molecular_target": "NACHT, LRR and PYD domains-containing protein 3 (Mus musculus) (UniProt Q8R4B8)", "assay": "Inhibition of NLRP3 inflammasome in LPS-primed C57BL/6 mouse bone marrow derived macrophages assessed as reduction in ATP-induced IL-1beta production at 10 uM preincubated for 1 hr followed by stimulation with ATP measured after 30 mins by ELISA", "how_it_was_run": "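C57BL/6 bone marrow macrophages, differentiated with 20% L-cell medium, were primed with LPS (1 µg/mL, 3 h). They were then exposed to compound or vehicle for 1 h and stimulated with ATP (5 mM, 30 min). IL-1β released into the medium was measured by ELISA.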"}}, "note": "Calls of active or inactive are those of the source. The calls are words filed in the database; no cut-off is given here."}
{"smiles": "C=C(Cc1ccccc1Cl)C(=O)OCC", "values": [{"measurement": "inhibition", "setting": "[1]", "value": "Active"}, {"measurement": "Drug metabolism", "setting": "[2]", "value": "Metabolite not detected"}, {"measurement": "Activity_index", "setting": "Rattus norvegicus [3]", "value": 3.1}, {"measurement": "inhibition", "setting": "Caspase-1 (Homo sapiens)", "value": "inactive"}, {"measurement": "inhibition", "setting": "[4]", "value": "Active"}, {"measurement": "Activity", "setting": "Rattus norvegicus [5]", "value": 3.3, "unit": "pg/mg"}, {"measurement": "Activity_index", "setting": "Rattus norvegicus [6]", "value": 4.7}, {"measurement": "Stability", "setting": "[7]", "value": 83.3, "unit": "%"}, {"measurement": "Activity", "setting": "Rattus norvegicus [8]", "value": -19, "unit": "%"}, {"measurement": "inhibition", "setting": "[9]", "value": "Active"}, {"measurement": "Drug metabolism", "setting": "Duodenum", "value": "Metabolite_Detected"}, {"measurement": "Drug metabolism", "setting": "[10]", "value": "Metabolite_Detected"}, {"measurement": "inhibition", "setting": "[11]", "value": 40, "unit": "%"}, {"measurement": "inhibition", "setting": "[12]", "value": 52, "unit": "%"}, {"measurement": "Stability", "setting": "[13]", "value": "> 99.5", "unit": "%"}, {"measurement": "inhibition", "setting": "[14]", "value": "Active"}]}
